Hits are enriched below; roughly 3.7% of the tested compounds scored in any of these assays.
KCNK3 block = human KCNK3 channel inhibition, primary screen; O14649; CHO-KCNK3 thallium flux, FluxOR fluorescence; hits give low values; B-score at 10 µM; hit rate 0.84% among 340,000; AID 602410;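 active means B-score under library mean minus 4 SD, starting fluorescence ratio at most library mean plus 5 SD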;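 further: more negative B-score means stronger inhibition of thallium flux through KCNK3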
KCNQ1 block = human KCNQ1 channel inhibition; hit rate 1.3% among 310,000; P51787; CHO-K1 KCNQ1, FluxOR thallium flux fluorescence; hits give high values; B-score at 10 µM;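 active means compounds whose thallium flux B-score, printed positive for inhibition, exceeds three library SD while starting fluorescence stays within three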;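 further: channel opened by potassium depolarization with thallium stimulus after 20 min compound exposure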
KCNQ1 act = potentiates or activates the human KCNQ1 potassium channel | B-score at 10 µM | AID 2648 | CHO-K1 KCNQ1, thallium flux FluxOR fluorescence; hits give high values | hit rate 0.35% among 310,000;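 active means fluorescence ratio B-score, a plate-corrected score, at least three library SD, with initial intensity B-score within 5 SD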
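Schedule – 37 °C overnight plating, 90-min dark dye load, 20-min compound pretreatment · System – stable KCNQ1 CHO-K1 line · Probe or stimulus – thallium- and potassium-containing depolarizing buffer · Measured by – kinetic FluxOR fluorescence, 10 s baseline plus 110 s post-stimulus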
Kir21 block = inhibitors of mouse Kir2.1 inward-rectifier potassium channel; P35561; HEK293-Kir2.1, FluxOR thallium flux fluorescence; hits give low values; B-score at 10 µM; hit rate 0.85% among 310,000;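 active means fluorescence ratio B-score at or below minus 3 SD of library scores, with starting-brightness B-score within 2 SD, cut at about -4.2 in these data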;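 further: channel flux triggered by added potassium and thallium sulfate stimulus; B-score of peak minus minimum fluorescence over baseline after thallium stimulus; more negative B-score means stronger Kir2.1 block with less thallium influx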
KCNK9 inh-1 = inhibitors of human KCNK9 two-pore domain potassium channel; Q9NPC2; HEK293 KCNK9, FluxOR thallium flux fluorescence; hits give low values; B-score at 10 µM; hit rate 1.2% among 310,000; AID 488922;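 active means ratio B-score over 3 SD below the library mean, with starting fluorescence within 5 SD of its mean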;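 further: negative B-score means less thallium flux so channel inhibition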
hERG rescue = compounds protecting human hERG from proarrhythmic drug block; CHO-hERG, FluxOR thallium flux, dofetilide IC70 present; activation (rescue from dofetilide block), less the hit threshold, % at 10 µM; AID 1511; hit rate 0.51% among 310,000;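 active means activation above the mean of controls blocked by dofetilide plus 5 SD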;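 further: thallium influx through hERG after potassium depolarization seen as dye fluorescence rise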
hERG ctr = counter-screen for Kir2.1 inhibitors: effect on human hERG. AID 2236. shares compounds with Kir21 block. inhibition, % at 10 µM. hERG-expressing cells, thallium flux. hit rate 20% among 320;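 further: host cells are CHO cells stably expressing hERG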
KCNK9 inh-2 = selectivity of Kir2.1 inhibitors: effect on human KCNK9; shares compounds with Kir21 block; KCNK9-expressing cells, ion flux inhibition; inhibition, % at 10 µM; hit rate 5% among 320; AID 2329
Kir21 ephys inh = blocks mouse Kir2.1 current in automated electrophysiology; hit rate 71% among 320; shares compounds with Kir21 block; AID 463252; inhibition, % at 25 µM; Kir2.1 cells, automated patch-clamp current inhibition
KCNQ1 inh valid = human KCNQ1 channel inhibition, validation assay; hit rate 93% among 1,600; inhibition, % at 10 µM; KCNQ1 cell line, FluxOR thallium flux fluorescence; shares compounds with KCNQ1 block;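 active means primary screen active, with duplicate mean exceeding buffer control mean plus 3 SD of buffer wells, cut at about 28% in these data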
CHO Tl flux = activity in parental CHO cells lacking KCNQ1. parental CHO-K1, FluxOR thallium flux fluorescence ratio; hits give low values; zero means no signal rise above baseline. hit rate 21% among 1,600. shares compounds with KCNQ1 block. fluorescence ratio (Tl flux) at 10 µM. AID 588366;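 active means mean of duplicate thallium-flux fluorescence ratios in parental host cells more than 5 SD below the buffer control mean, cut at about 0.38 in these data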;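 further: ratio is peak minus minimum fluorescence divided by baseline fluorescence; actives read low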
KCNQ1 ephys val = confirmation of human KCNQ1 potassium channel inhibitors by electrophysiology; shares compounds with KCNQ1 block; KCNQ1-CHO cells, automated patch clamp current; calls only at 10 µM; hit rate 20% among 490; AID 624120;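 active means KCNQ1 current drop exceeding 3 SD of negative control wells, seen in both duplicate runs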;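 further: steady state current during a 2 s step from -80 to +40 mV; negative values mean current inhibition and positive values mean potentiation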
KCNQ2 spec = selectivity of KCNQ1 inhibitors: inhibition of rat KCNQ2 channel; shares compounds with KCNQ1 block; KCNQ2 cells, FluxOR thallium flux fluorescence; inhibition, % at 10 µM; hit rate 71% among 1,600; AID 651746;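 active means mean percent inhibition of the KCNQ2 thallium signal more than 5 SD above the buffer-only control wells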;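 further: KCNQ2 expressed in CHO cells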
Target sequence (O88943 whole entry, looked up): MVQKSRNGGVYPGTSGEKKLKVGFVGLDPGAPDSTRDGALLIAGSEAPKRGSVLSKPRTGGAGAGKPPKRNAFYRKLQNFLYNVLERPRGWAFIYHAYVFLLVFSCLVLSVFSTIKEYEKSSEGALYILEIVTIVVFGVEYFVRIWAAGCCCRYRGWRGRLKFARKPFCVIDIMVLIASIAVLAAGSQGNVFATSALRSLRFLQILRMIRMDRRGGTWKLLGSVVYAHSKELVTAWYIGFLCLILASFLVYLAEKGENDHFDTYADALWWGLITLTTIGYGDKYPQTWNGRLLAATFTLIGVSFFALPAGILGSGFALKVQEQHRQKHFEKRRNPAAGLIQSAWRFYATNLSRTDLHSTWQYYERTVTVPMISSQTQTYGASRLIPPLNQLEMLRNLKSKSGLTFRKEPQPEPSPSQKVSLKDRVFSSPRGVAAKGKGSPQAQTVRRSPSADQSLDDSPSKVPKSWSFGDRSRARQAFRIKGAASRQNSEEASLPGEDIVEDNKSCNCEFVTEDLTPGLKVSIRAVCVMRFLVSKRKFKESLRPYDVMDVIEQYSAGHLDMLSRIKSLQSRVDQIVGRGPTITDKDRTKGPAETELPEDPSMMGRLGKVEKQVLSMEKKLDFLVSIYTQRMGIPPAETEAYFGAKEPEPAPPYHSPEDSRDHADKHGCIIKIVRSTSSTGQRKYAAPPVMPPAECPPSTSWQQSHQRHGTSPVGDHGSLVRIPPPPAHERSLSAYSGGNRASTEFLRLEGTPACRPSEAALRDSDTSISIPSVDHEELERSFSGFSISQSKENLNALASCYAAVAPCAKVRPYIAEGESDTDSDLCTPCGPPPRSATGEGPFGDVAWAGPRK
KCNQ1-KCNE1 inh = human KCNQ1/KCNE1 inhibition in KCNQ1 specificity screen; shares compounds with KCNQ1 block; KCNQ1/KCNE1 cells, FluxOR thallium flux fluorescence; inhibition, % at 10 µM; hit rate 77% among 1,600;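 active means mean percent inhibition of duplicate wells above the buffer-only control mean plus 3 SD of those controls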
KCNK3 inh conf = human KCNK3 channel inhibition, confirmation assay | shares compounds with KCNK3 block | CHO-KCNK3 thallium flux, FluxOR fluorescence; 0% buffer, 100% carvedilol maximal block | ratio percent of control, % at 10 µM | hit rate 99% among 2,400 | AID 651638;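 active means ratio percent of control, averaged over triplicates, above buffer control mean plus 5 SD, cut at about 64% in these data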;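 further: ratio is the fluorescence rise from min to max over baseline after thallium stimulus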
KCNK3 uninduced = activity in cells without induced KCNK3 expression | shares compounds with KCNK3 block | non-induced KCNK3 parental cells, FluxOR thallium flux; hits give low values | thallium flux ratio (lower = more inhibition) at 10 µM | hit rate 40% among 2,400 | AID 651747;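 active means thallium flux ratio, averaged over three wells, more than 5 SD below the buffer control mean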;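 further: host cells are CHO cells without KCNK3 induction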
Of the large screens only hits and unclear results are named; the others gave an inactive call (follow-up assays come after a bar, where shown). Unless noted, how the calls were made is not given here.

Cc1noc(C)c1COC(=O)CCN1c2ccccc2Sc2ccccc21	KCNK3 block -9.7, Kir21 block -7.3 | hERG ctr inactive | KCNK9 inh-2 inactive | Kir21 ephys inh 10% | KCNK3 inh conf 126 | KCNK3 uninduced 0.14
CCN(CC)CCNC(=O)c1ccc(NC(=O)C2CC(=O)N(c3ccc4c(c3)OCCO4)C2)cc1 (stereo not given)	none
O=C(Cn1c(=O)oc2cccnc21)Nc1ccc(C(F)(F)F)cc1	none
CCN1C=C(Cc2ccccc2C)C2=C(C1)C(c1ccccc1C)C(C#N)=C(N)O2 (stereo not given)	KCNK3 block -8.9, KCNQ1 block 12, KCNK9 inh-1 -6.7 | KCNQ1 inh valid 116 | CHO Tl flux 0.32 | KCNQ2 spec 105% | KCNQ1-KCNE1 inh 104% | KCNK3 inh conf 118 | KCNK3 uninduced 0.13
COc1cccc(C(=O)Nc2cccc(-c3ccccc3)c2)c1	KCNK3 block -12, KCNQ1 block 9 | KCNQ1 inh valid 148 | CHO Tl flux inactive | KCNQ1 ephys val inactive | KCNQ2 spec 99% | KCNQ1-KCNE1 inh active | KCNK3 inh conf 113 | KCNK3 uninduced inactive
CCOC(=O)c1c(C)nc(C(Cl)(Cl)Cl)nc1N	KCNQ1 block 8 | KCNQ1 inh valid 86 | CHO Tl flux inactive | KCNQ2 spec inactive | KCNQ1-KCNE1 inh 88%
CC(C)(CC1(C)NC(=O)NC1=O)OCc1ccccc1 (stereo not given)	none (no result: KCNQ1 block, KCNQ1 act, Kir21 block, KCNK9 inh-1, hERG rescue)
Cc1cccc(C(=O)OC(C)C(=O)Nc2ccc(S(=O)(=O)N3CCCC3)cc2)c1O (stereo not given)	KCNQ1 block 10 | KCNQ1 inh valid 136 | CHO Tl flux 0.38 | KCNQ2 spec 117% | KCNQ1-KCNE1 inh 178%
Cn1c(O)c(/C=N/NC(=O)c2cc3ccccc3cc2O)c2ccccc21	KCNQ1 block 17 | KCNQ1 inh valid 101 | CHO Tl flux 0.32 | KCNQ2 spec inactive | KCNQ1-KCNE1 inh inactive
c1ccc2c(c1)oc1c(N3CCOCC3)ncnc12	none
O=c1[nH]c(SCc2nc3ccccc3n2Cc2ccccc2)nc2ccccc12	none
CCOC(=O)C(C(=O)OCC)c1cc(Br)c2noc3c2c1C(=O)c1ccccc1-3	KCNQ1 block 16 | KCNQ1 inh valid 183 | CHO Tl flux 0.15 | KCNQ2 spec inactive | KCNQ1-KCNE1 inh inactive
C=CCc1ccc(OCC(O)CN2CCc3ccccc3C2)c(OC)c1 (stereo not given)	KCNK3 block -9, Kir21 block -5.8 | hERG ctr 56% | KCNK9 inh-2 inactive | Kir21 ephys inh 25% | KCNK3 inh conf 103 | KCNK3 uninduced 0.14
Clc1ccc2[nH]c3c(NCC4CCCO4)ncnc3c2c1 (stereo not given)	KCNQ1 block 8 (no result: KCNK3 block) | KCNQ1 inh valid 106 | CHO Tl flux inactive | KCNQ1 ephys val active | KCNQ2 spec 90% | KCNQ1-KCNE1 inh inactive
Cc1ccc(Cn2nnc3c(=O)[nH]c(C4CCN(C(=O)Cc5cccs5)CC4)nc32)cc1	KCNQ1 block 7 | KCNQ1 inh valid inactive | CHO Tl flux inactive | KCNQ2 spec inactive | KCNQ1-KCNE1 inh inactive
CCN(CC)S(=O)(=O)c1ccc(S(=O)(=O)N2CCCC(C(=O)NC3CC3)C2)cc1 (stereo not given)	none
O=C(CCC1N=C2c3ccccc3N=C(SCc3ccc(F)cc3)N2C1=O)NCc1ccco1 (stereo not given)	none
Cc1ccc(OCC(=O)Nc2cccc(S(=O)(=O)N3CCCCCC3)c2)cc1C	KCNQ1 block 7 | KCNQ1 inh valid 96 | CHO Tl flux inactive | KCNQ1 ephys val inactive | KCNQ2 spec 99% | KCNQ1-KCNE1 inh 65%
CCCSc1nnc(NC(=O)Nc2ccc(F)cc2)s1	KCNQ1 block 8 | KCNQ1 inh valid 49.5 | CHO Tl flux inactive | KCNQ2 spec 60.3% | KCNQ1-KCNE1 inh 37.0%
O=C(c1ccc(-c2ccccc2Cl)o1)N1CCN(c2ccccc2O)CC1	KCNQ1 block 8 | KCNQ1 inh valid active | CHO Tl flux inactive | KCNQ1 ephys val inactive | KCNQ2 spec inactive | KCNQ1-KCNE1 inh inactive
COc1ccc(OC)c(NC(=O)CSc2sc3c(O)cc(=O)[nH]c3c2C#N)c1	none
O=C1NC[C@H](Cc2ccccc2)N(C[C@H]2CCCN2C[C@H](Cc2ccc(O)cc2)N2C[C@H](Cc3ccc(O)cc3)N(CC3CCCCCC3)C(=O)C2=O)C1=O	none (no result: KCNQ1 block, KCNQ1 act, Kir21 block, KCNK9 inh-1, hERG rescue)
COc1cccc(-c2cc3nc4c(c(NCC(C)(C)CN(C)C)n3n2)CCCC4)c1	KCNK3 block -10, KCNQ1 block 9 | KCNQ1 inh valid 86 | CHO Tl flux inactive | KCNQ2 spec 95% | KCNQ1-KCNE1 inh 116% | KCNK3 inh conf 120 | KCNK3 uninduced inactive
CCOC(=O)N1CCN(C(=O)c2ccc3c(=O)n(CCC4=CCCCC4)c(=S)[nH]c3c2)CC1	none
O=C(c1ccc2nc[nH]c2c1)N1CCN(c2ncc(C(F)(F)F)cc2Cl)CC1	KCNQ1 block 8 | KCNQ1 inh valid inactive | CHO Tl flux inactive | KCNQ2 spec inactive | KCNQ1-KCNE1 inh inactive
O=C1NC(=Nc2ccccc2Cl)S/C1=C\c1cc([N+](=O)[O-])ccc1O	KCNK3 block -14, KCNQ1 block 23 | KCNQ1 inh valid 197 | CHO Tl flux 0.17 | KCNQ2 spec 166% | KCNQ1-KCNE1 inh active | KCNK3 inh conf 169 | KCNK3 uninduced 0.033
S=C(NCc1ccco1)Nc1ccc(Cl)c(Cl)c1	KCNQ1 block 8 | KCNQ1 inh valid 42 | CHO Tl flux inactive | KCNQ2 spec inactive | KCNQ1-KCNE1 inh 52%
